The source made the active and inactive calls. The calls are words filed in the database; no cut-off is given here.
Experiments:
BAEC [1] = assay: (§1) Growth inhibition of bovine BAEC by MTT assay; type: functional, cell-based; conditions: Bos taurus
Outline: (§2)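 BAECs in RPMI 1640 with 10% heat-inactivated FBS, 3 × 10³ cells/well, seeded overnight, then exposed to compounds (10⁻⁶–10⁻³ M) for 48 h at 37 °C, 5% CO₂. MTT added to 0.5 mg/mL final, 3 h at 37 °C; formazan dissolved in DMSO, absorbance at 570 nm. Quadruplicate wells, experiments repeated at least twice; IC₅₀ determined.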

[2] = as §1; type: functional, cell-based; conditions: Bos taurus; outline: as §2
Alpha-glucosidase = target: T1, Alpha-glucosidase (Geobacillus stearothermophilus, UniProt P94451); assay: (§3) Inhibition of alpha glucosidase from bacillus stearothermophilus
T1 sequence (P94451 whole entry): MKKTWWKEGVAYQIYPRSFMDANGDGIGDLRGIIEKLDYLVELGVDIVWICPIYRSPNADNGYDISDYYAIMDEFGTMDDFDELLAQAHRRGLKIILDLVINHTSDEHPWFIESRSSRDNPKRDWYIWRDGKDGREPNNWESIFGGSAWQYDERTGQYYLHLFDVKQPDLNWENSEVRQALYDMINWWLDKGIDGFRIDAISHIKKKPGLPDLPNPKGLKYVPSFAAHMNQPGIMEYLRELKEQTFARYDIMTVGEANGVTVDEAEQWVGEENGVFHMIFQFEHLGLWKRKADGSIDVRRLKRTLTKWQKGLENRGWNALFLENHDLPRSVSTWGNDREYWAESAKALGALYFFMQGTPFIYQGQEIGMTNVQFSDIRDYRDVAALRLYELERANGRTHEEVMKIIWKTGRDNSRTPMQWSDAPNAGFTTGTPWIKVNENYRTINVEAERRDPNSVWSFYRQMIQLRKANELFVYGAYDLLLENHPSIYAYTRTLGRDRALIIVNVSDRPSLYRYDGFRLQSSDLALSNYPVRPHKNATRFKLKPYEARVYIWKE

BAEC [3] = assay: Antiangiogenesis activity in bovine BAEC cells assessed as inhibition of tube formation on Matrigel at 0.2 mM; type: functional, cell-based; conditions: Bos taurus
Outline: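 BAECs pretreated with compound (0.2 mM) 24 h, harvested, 3 × 10⁴ cells/0.1 ml in RPMI 1640 with 10 ng/mL bFGF plus 0.2 mM compound (controls bFGF only), layered on growth factor–reduced Matrigel polymerized 1 h at 37 °C; 8 h at 37 °C, 5% CO₂. Tubes counted in at least five microscope fields, averaged per field; repeated at least twice.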

[4] = target: T2, Alpha-glucosidase (Geobacillus stearothermophilus) (UniProt P94451); assay: as §3
T2 sequence (whole entry): T1 sequence (P94451 whole entry)

[5] = target: Methionine aminopeptidase 2 (Homo sapiens) (UniProt P50579); assay: Inhibition of MetAP2
Sequence of Methionine aminopeptidase 2 (Homo sapiens) (P50579 2-478 limits assumed): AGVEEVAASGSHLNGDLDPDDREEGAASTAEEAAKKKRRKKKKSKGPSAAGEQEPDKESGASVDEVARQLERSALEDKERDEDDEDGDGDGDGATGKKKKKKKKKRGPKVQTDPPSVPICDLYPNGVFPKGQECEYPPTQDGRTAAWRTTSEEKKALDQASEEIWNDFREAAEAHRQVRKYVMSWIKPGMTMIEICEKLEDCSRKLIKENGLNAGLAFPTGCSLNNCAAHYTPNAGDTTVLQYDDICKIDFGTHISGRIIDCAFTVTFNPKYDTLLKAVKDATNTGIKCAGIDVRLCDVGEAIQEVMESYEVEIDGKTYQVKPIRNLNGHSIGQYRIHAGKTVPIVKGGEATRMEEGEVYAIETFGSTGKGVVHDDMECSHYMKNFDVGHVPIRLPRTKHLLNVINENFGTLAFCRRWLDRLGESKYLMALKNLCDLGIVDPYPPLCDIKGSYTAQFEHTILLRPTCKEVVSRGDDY

SMILES | Activity (BAEC [1]) | IC50 [2] | IC50 (Alpha-glucosidase) | Activity (BAEC [3]) | Activity [4] | Activity [5]
OC[C@H]1NC[C@H](O)[C@@H](O)[C@@H]1O | inactive |  |  |  |  | 
OC[C@@H]1[C@@H](O)[C@H](O)[C@@H](O)CN1CCCCOc1cccc(-c2cnn[nH]2)c1 |  | 797 µM | 6.07 µM | inactive |  | 
OC[C@@H]1[C@@H](O)[C@H](O)[C@@H](O)CN1CCCCCCCCOc1cccc(-c2cnn[nH]2)c1 |  | 105 µM | 1.15 µM |  |  | 
COc1cccc(-c2cnn[nH]2)c1 |  | 347 µM |  |  | inactive | Active
OC[C@@H]1[C@@H](O)[C@H](O)[C@@H](O)CN1CCCCCCOc1cccc(-c2cnn[nH]2)c1 |  | 610 µM | 2.41 µM | inactive |  | 
